Our source for the inhibition and Activity values is ChEMBL document CHEMBL3124907.

Assay [1] concerns the target T1, 5-hydroxytryptamine receptor 2C (Homo sapiens) (UniProt P28335).
T1 sequence (whole entry): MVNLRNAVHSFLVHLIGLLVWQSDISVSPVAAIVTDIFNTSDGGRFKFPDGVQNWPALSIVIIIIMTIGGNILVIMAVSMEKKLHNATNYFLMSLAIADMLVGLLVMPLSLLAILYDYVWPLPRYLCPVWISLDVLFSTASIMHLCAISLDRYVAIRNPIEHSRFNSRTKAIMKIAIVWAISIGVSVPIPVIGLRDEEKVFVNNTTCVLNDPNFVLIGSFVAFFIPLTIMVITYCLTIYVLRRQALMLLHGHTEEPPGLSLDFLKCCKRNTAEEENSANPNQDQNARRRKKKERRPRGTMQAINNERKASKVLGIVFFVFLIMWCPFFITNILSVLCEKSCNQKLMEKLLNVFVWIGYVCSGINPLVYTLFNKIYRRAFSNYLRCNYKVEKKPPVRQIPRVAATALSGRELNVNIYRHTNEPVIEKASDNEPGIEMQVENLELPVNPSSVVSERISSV
In words: Inhibition of 5-HT2C receptor (unknown origin) at 10 uM by radioligand binding assay relative to control.

The target of assay [2] is 5-hydroxytryptamine receptor 2B (Homo sapiens) (UniProt P41595). Nature of the assay: Inhibition of 5-HT2B receptor (unknown origin) at 10 uM by radioligand binding assay relative to control.
Assay [3] concerns the target 5-hydroxytryptamine receptor 2A (Homo sapiens) (UniProt P28223). In words: Inhibition of 5-HT2A receptor (unknown origin) at 10 uM by radioligand binding assay relative to control.
The target of assay [4] is 5-hydroxytryptamine receptor 2B (Homo sapiens) (UniProt P41595). Nature of the assay: Agonist activity at 5-HT2B receptor (unknown origin) expressed in Flp-In HEK cells assessed as stimulation of calcium mobilization at 10 uM relative to 5-HT. Type of assay: functional, cell-based. To be noted: HEK293. Summed up:
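Agonist-mode calcium mobilization in Flp-In HEK cells expressing 5-HT2B, with test compound at 10 µM. Response expressed as percent of the maximal 5-HT response.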

For assay [5], the target named is Translocator protein (Homo sapiens) (UniProt P30536). In words: Inhibition of PBR (unknown origin) at 10 uM by radioligand binding assay relative to control.
For assay [6], the target named is Muscarinic acetylcholine receptor M5 (Homo sapiens) (UniProt P08912). Nature of the assay: Inhibition of muscarinic M5 receptor (unknown origin) at 10 uM by radioligand binding assay relative to control.
Assay [7] has as its target Glutamate [NMDA] receptor (Homo sapiens) (UniProt Q05586+Q12879+Q13224+O15399+O60391+Q14957+Q8TCU5). In words: Inhibition of NMDA receptor (unknown origin) at 10 uM by radioligand binding assay relative to control.
Assay [8] has as its target Muscarinic acetylcholine receptor M2 (Homo sapiens) (UniProt P08172). In words: Inhibition of muscarinic M2 receptor (unknown origin) at 10 uM by radioligand binding assay relative to control.
Assay [9] addresses Sodium-dependent noradrenaline transporter (Homo sapiens) (UniProt P23975). In words: Inhibition of NET (unknown origin) at 10 uM by radioligand binding assay relative to control.
The species named for assay [10] is Rattus norvegicus. Nature of the assay: Inhibition of benzodiazepine receptor in rat brain at 10 uM by radioligand binding assay relative to control. The class given is tissue-based.
For assay [11], the target named is Beta-2 adrenergic receptor (Homo sapiens) (UniProt P07550). In words: Inhibition of beta-2 adrenergic receptor (unknown origin) at 10 uM by radioligand binding assay relative to control.
Assay [12] addresses Alpha-2C adrenergic receptor (Homo sapiens) (UniProt P18825). Nature of the assay: Inhibition of alpha2C adrenergic receptor (unknown origin) at 10 uM by radioligand binding assay relative to control.
Assay [13] has as its target Alpha-2A adrenergic receptor (Homo sapiens) (UniProt P08913). Nature of the assay: Inhibition of alpha2A adrenergic receptor (unknown origin) at 10 uM by radioligand binding assay relative to control.
Assay [14] deals with Alpha-1D adrenergic receptor (Homo sapiens) (UniProt P25100). In words: Inhibition of alpha1D adrenergic receptor (unknown origin) at 10 uM by radioligand binding assay relative to control.
Assay [15] addresses Alpha-1B adrenergic receptor (Homo sapiens) (UniProt P35368). In words: Inhibition of alpha1B adrenergic receptor (unknown origin) at 10 uM by radioligand binding assay relative to control.
In assay [16] the target is Alpha-1A adrenergic receptor (Homo sapiens) (UniProt P35348). Nature of the assay: Inhibition of alpha1A adrenergic receptor (unknown origin) at 10 uM by radioligand binding assay relative to control.
The species named for assay [17] is Homo sapiens. Nature of the assay: Inhibition of sigma-2 receptor (unknown origin) at 10 uM by radioligand binding assay relative to control.
For assay [18], the target named is Histamine H3 receptor (Homo sapiens) (UniProt Q9Y5N1). Nature of the assay: Inhibition of histamine H3 receptor (unknown origin) at 10 uM by radioligand binding assay relative to control.
In assay [19] the target is Histamine H1 receptor (Homo sapiens) (UniProt P35367). Nature of the assay: Inhibition of histamine H1 receptor (unknown origin) at 10 uM by radioligand binding assay relative to control.
In assay [20] the target is D(1B) dopamine receptor (Homo sapiens) (UniProt P21918). In words: Inhibition of dopamine D5 receptor (unknown origin) at 10 uM by radioligand binding assay relative to control.
In assay [21] the target is D(1A) dopamine receptor (Homo sapiens) (UniProt P21728). In words: Inhibition of dopamine D1 receptor (unknown origin) at 10 uM by radioligand binding assay relative to control.
Assay [22] addresses Sodium-dependent serotonin transporter (Homo sapiens) (UniProt P31645). In words: Inhibition of SERT (unknown origin) at 10 uM by radioligand binding assay relative to control.
Assay [23] deals with 5-hydroxytryptamine receptor 7 (Homo sapiens) (UniProt P34969). Nature of the assay: Inhibition of 5-HT7 receptor (unknown origin) at 10 uM by radioligand binding assay relative to control.
Assay [24] concerns the target 5-hydroxytryptamine receptor 6 (Homo sapiens) (UniProt P50406). Nature of the assay: Inhibition of 5-HT6 receptor (unknown origin) at 10 uM by radioligand binding assay relative to control.
In assay [25] the target is 5-hydroxytryptamine receptor 3A (Homo sapiens) (UniProt P46098). In words: Inhibition of 5-HT3 receptor (unknown origin) at 10 uM by radioligand binding assay relative to control.
Assay [26] addresses 5-hydroxytryptamine receptor 1D (Homo sapiens) (UniProt P28221). Nature of the assay: Inhibition of 5-HT1D receptor (unknown origin) at 10 uM by radioligand binding assay relative to control.
The target in assay [27] is 5-hydroxytryptamine receptor 1B (Homo sapiens) (UniProt P28222). Nature of the assay: Inhibition of 5-HT1B receptor (unknown origin) at 10 uM by radioligand binding assay relative to control.
Assay [28] has as its target 5-hydroxytryptamine receptor 1A (Homo sapiens) (UniProt P08908). In words: Inhibition of 5-HT1A receptor (unknown origin) at 10 uM by radioligand binding assay relative to control.

Each structure is given as a SMILES string.

Chain of 5-hydroxytryptamine receptor 2B (Homo sapiens) (P41595 whole entry): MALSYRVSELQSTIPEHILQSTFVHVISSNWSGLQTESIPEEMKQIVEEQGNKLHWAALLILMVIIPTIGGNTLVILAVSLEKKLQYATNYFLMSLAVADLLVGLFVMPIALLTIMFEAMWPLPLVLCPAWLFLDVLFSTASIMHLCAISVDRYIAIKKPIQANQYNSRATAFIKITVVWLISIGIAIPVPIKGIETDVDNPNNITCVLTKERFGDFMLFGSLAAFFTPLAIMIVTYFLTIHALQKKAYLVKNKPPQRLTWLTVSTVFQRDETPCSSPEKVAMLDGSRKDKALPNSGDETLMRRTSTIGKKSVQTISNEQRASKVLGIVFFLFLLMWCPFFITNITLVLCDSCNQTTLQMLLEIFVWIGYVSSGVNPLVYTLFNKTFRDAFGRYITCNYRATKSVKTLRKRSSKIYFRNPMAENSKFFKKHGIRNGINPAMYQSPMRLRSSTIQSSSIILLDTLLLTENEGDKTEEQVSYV
Chain of 5-hydroxytryptamine receptor 2A (Homo sapiens) (P28223 whole entry): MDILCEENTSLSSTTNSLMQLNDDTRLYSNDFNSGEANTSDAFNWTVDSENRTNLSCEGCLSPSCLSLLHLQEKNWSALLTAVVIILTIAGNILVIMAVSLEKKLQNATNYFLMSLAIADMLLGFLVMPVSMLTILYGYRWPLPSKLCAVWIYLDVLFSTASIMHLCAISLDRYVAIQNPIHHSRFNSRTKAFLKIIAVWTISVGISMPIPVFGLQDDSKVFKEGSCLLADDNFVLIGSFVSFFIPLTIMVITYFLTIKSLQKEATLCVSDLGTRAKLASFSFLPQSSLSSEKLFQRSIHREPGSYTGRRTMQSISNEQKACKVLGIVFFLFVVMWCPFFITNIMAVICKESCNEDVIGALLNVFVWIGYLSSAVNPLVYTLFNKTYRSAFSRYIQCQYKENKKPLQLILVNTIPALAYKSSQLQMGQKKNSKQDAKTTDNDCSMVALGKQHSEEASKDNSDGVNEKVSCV
Chain of 5-hydroxytryptamine receptor 7 (Homo sapiens) (P34969 whole entry): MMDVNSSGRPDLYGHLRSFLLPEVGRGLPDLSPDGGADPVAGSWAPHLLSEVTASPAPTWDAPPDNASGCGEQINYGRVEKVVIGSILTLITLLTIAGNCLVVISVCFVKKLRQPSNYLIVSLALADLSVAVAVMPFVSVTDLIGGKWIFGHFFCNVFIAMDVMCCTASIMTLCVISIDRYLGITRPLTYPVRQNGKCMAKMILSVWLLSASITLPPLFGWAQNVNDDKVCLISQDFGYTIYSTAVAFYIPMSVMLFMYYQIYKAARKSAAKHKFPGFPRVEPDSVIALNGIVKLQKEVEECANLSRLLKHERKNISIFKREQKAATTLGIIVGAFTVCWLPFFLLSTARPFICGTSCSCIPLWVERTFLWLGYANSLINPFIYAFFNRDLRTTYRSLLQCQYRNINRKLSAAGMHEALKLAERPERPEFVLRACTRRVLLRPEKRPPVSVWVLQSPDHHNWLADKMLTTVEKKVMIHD
Chain of Alpha-2C adrenergic receptor (Homo sapiens) (P18825 whole entry): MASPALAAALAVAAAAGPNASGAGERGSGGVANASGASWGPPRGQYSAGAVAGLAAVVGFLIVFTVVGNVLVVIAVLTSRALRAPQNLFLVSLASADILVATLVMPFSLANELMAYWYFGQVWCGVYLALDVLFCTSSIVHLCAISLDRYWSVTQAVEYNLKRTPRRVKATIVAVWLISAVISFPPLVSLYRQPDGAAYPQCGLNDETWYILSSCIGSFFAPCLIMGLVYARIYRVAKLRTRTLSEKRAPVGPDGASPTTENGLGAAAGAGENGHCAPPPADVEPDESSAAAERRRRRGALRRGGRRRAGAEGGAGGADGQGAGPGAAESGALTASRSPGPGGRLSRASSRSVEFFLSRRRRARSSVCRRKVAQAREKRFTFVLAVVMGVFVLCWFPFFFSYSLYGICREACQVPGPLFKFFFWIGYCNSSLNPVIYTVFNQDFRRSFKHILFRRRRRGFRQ
Chain of Alpha-2A adrenergic receptor (Homo sapiens) (P08913 whole entry): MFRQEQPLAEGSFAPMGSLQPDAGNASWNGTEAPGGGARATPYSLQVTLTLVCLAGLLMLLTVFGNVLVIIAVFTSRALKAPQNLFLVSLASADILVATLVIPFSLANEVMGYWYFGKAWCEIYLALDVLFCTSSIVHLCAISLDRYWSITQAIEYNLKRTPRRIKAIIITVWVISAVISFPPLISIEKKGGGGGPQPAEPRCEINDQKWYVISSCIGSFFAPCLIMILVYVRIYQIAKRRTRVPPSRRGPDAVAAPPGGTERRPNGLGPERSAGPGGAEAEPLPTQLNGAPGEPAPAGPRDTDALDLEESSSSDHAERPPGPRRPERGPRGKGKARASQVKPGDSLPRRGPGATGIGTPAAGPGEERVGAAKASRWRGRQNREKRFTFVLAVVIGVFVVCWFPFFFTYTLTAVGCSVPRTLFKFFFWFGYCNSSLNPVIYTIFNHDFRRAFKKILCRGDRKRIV
Chain of 5-hydroxytryptamine receptor 1A (Homo sapiens) (P08908 whole entry): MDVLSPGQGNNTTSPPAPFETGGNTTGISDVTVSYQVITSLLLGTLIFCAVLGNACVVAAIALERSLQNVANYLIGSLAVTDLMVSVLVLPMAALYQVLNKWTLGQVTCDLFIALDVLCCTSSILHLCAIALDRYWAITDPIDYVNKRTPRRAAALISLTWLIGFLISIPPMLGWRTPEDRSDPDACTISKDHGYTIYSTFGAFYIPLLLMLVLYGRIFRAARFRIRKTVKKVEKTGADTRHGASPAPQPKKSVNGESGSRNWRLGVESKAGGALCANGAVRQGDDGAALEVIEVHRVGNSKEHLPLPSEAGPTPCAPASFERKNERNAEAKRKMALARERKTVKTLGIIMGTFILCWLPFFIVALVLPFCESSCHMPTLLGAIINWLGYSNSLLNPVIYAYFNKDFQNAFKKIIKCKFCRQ
Chain of 5-hydroxytryptamine receptor 3A (Homo sapiens) (P46098 whole entry): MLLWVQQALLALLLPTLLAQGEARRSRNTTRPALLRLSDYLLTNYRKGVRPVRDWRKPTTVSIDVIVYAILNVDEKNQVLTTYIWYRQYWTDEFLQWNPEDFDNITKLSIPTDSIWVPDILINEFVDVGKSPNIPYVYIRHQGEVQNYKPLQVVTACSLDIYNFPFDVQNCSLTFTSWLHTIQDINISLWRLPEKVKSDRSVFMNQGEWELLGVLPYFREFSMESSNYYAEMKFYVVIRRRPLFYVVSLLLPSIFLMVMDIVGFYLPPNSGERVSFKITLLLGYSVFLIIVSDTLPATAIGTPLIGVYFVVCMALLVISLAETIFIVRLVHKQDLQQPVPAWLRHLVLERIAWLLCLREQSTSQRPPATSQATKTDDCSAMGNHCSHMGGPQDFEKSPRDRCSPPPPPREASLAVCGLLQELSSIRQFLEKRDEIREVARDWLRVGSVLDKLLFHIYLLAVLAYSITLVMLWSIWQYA
Chain of Beta-2 adrenergic receptor (Homo sapiens) (P07550 whole entry, looked up): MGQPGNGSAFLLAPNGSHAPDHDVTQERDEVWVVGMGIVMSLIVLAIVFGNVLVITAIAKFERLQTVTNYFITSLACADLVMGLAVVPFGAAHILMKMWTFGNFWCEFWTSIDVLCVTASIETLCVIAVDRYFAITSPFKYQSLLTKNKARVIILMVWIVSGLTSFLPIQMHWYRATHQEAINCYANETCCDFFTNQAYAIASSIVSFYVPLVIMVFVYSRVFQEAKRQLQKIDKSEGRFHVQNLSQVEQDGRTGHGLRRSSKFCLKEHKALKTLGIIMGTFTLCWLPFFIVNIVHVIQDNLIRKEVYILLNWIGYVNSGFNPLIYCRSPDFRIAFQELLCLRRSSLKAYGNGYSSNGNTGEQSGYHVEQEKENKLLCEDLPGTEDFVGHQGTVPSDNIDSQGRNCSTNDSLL
Chain of Histamine H3 receptor (Homo sapiens) (Q9Y5N1 whole entry): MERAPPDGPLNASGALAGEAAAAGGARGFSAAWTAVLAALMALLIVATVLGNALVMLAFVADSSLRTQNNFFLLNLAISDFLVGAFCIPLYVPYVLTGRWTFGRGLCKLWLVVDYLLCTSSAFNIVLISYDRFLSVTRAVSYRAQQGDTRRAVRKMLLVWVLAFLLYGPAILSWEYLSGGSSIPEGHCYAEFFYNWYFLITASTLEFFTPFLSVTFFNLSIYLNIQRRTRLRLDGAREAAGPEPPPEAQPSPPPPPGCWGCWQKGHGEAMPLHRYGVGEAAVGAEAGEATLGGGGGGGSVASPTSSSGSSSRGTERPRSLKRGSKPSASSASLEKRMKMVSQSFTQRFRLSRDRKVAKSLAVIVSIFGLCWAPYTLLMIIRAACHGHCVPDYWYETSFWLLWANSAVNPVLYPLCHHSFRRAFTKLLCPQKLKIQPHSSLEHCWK
Chain of D(1B) dopamine receptor (Homo sapiens) (P21918 whole entry): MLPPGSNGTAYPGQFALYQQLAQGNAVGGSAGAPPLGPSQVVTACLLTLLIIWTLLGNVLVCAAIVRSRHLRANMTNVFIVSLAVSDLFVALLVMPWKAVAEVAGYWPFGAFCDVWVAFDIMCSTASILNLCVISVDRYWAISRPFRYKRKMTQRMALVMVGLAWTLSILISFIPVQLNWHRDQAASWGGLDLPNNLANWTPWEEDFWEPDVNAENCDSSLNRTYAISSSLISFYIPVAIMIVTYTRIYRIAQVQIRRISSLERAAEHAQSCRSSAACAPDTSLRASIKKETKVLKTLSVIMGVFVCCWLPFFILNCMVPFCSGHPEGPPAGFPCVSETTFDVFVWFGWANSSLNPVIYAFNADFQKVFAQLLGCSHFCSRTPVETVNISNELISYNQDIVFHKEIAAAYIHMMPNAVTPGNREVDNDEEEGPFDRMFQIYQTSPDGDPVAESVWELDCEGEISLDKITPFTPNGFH
Chain of Translocator protein (Homo sapiens) (P30536 whole entry): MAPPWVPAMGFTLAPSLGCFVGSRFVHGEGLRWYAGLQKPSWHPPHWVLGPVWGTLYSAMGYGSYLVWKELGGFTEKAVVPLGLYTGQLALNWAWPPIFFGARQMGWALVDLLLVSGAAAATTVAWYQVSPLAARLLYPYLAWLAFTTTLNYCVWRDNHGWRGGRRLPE

On to `O=c1cc(CCCCc2ccccc2)oc2cccc(O)c12`, for which the inhibition in assay [1] was 14.7%; in assay [2], 45.2%; in assay [3], 5.7%.

As for `O=c1cc(Cc2ccccc2)oc2cccc(O)c12`, the inhibition was 24.8% in assay [1], 30.6% in [2] and 1.4% in assay [3].

As to `O=c1cc(CCc2cccs2)oc2cccc(O)c12`, the results for the inhibition in assay [1], in [2] and in assay [3] were 19.6%, 74.8% and 1.4%, respectively.

For the compound `O=c1cc(COc2ccccc2)oc2cccc(O)c12`, the inhibition in assay [1] was 7.8%; in [2], 50%; in [3] it was 0.2%.

Regarding `O=c1cc(Cc2cccs2)oc2cccc(O)c12`, the results for the inhibition in assay [1], in assay [2] and in assay [3] were 23.5%, 31.5% and -4.5%, respectively.

As to `O=c1cc(CCc2ccccc2)oc2cccc(O)c12`, the Activity in [4] came out at 0.6%. In addition, the inhibition in assay [5] amounted to 2.8%; in [6] it was 19.3%; in assay [7] it was 17.4%; in assay [8], 1.8%; in [9] it was 34.6%; in [10], 0.1%. The inhibition in assay [11] stood at 1.4%; in assay [12] it was 32.7%; in assay [13], 22.2%; in assay [14], 2.1%; in assay [15] it was 2.9%; in assay [16], 16.9%. Besides, the inhibition in [17] is 36.8%; in [18] it was 15.9%; in assay [19], 13%; in assay [20], 0.4%; in assay [21], 24.7%; in [22], 28.9%. Besides, the inhibition was 35.9% in assay [23]; 5.8% in [24]; 61.7% in [25]; 4.3% in assay [26]; 3.7% in [27]; 5.4% in assay [28].

Regarding `O=c1cc(CCCc2ccccc2)oc2cccc(O)c12`, the figures for the inhibition in [1], in assay [2] and in assay [3] were 7.9%, 70.4% and 5.4%, respectively.
